The target of data set [1] is T1, E3 ubiquitin-protein ligase TRIM33 (Homo sapiens) (UniProt Q9UPN9).
T1 sequence (whole entry): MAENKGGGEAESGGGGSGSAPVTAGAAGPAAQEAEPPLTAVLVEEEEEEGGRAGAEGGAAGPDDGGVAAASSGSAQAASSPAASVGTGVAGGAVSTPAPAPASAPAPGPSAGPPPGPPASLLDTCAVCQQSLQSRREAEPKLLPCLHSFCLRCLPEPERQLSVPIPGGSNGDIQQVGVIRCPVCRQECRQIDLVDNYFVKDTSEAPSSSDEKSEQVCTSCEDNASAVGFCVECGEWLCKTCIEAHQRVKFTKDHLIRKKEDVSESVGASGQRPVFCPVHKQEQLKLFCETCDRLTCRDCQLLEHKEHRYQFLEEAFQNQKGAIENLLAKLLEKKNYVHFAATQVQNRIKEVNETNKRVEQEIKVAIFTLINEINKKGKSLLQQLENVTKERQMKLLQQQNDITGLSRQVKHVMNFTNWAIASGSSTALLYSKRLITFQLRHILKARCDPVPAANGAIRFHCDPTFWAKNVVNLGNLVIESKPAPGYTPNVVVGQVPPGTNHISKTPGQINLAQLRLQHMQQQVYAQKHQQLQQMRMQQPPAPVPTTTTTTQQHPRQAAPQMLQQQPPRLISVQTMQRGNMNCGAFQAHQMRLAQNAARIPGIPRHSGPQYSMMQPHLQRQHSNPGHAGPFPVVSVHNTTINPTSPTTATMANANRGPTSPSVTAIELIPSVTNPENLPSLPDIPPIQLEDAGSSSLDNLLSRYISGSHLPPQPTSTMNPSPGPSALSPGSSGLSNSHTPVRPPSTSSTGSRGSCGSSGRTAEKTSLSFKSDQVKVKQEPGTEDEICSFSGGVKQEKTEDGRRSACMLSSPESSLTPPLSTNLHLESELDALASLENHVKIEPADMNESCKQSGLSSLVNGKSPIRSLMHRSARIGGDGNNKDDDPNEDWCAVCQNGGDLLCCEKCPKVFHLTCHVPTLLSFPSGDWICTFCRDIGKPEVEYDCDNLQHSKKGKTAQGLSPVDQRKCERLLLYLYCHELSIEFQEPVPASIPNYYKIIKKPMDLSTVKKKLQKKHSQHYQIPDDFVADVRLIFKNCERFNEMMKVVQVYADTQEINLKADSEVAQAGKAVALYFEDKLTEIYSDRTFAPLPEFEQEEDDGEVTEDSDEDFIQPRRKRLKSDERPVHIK
As to the kind of experiment: Inhibition of His6FLAG-tagged TRIM33 isoform B expressed in Escherichia coli assessed as change in melting temperature at 100 uM by thermal shift assay. The method, boiled down: (§1)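 Thermal melt: protein heated with or without 100 μM compound, at least duplicate; Sypro orange at 1:1000 in PBS with 10% glycerol; ramp 1 °C/min, fluorescence read every 0.5 °C; ΔTm reported.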

A short description of data set [2]: Solubility of the compound at pH 7. Type of data set: physicochemical. Conditions: buffer.
Data set [3] is described as follows: Solubility of the compound at pH 5. The following applies: buffer. Type of data set: physicochemical.
Data set [4] addresses T2, Bromodomain-containing protein 2 (Homo sapiens, UniProt P25440). As to the kind of experiment: Inhibition of His6FLAG-tagged BRD2-BD12 expressed in Escherichia coli assessed as change in melting temperature at 100 uM by thermal shift assay. The method, boiled down:
as §1

Data set [5] concerns the target Bromodomain-containing protein 4 (Homo sapiens, UniProt O60885). As to the kind of experiment: Inhibition of His6FLAG-tagged BRD4-BD1 expressed in Escherichia coli assessed as change in melting temperature at 100 uM by thermal shift assay. The method, boiled down: as §1
Data set [6] has as its target PH-interacting protein (Homo sapiens) (UniProt Q8WWQ0). As to the kind of experiment: Inhibition of His6FLAG-tagged PHIP-BD2 expressed in Escherichia coli assessed as change in melting temperature at 100 uM by thermal shift assay. The method in brief: as §1
Data set [7] deals with Bromodomain adjacent to zinc finger domain protein 2B (Homo sapiens) (UniProt Q9UIF8). As to the kind of experiment: Inhibition of His6FLAG-tagged BAZ2B expressed in Escherichia coli assessed as change in melting temperature at 100 uM by thermal shift assay. The method in brief: as §1
Data set [8] addresses T2, Bromodomain-containing protein 2. As to the kind of experiment: Inhibition of His6FLAG-tagged BRD2-BD1 expressed in Escherichia coli assessed as change in melting temperature at 100 uM by thermal shift assay. The method in brief:
as §1

In data set [9] the target is T3, Bromodomain-containing protein 1 (Homo sapiens) (UniProt O95696).
T3 sequence (whole entry): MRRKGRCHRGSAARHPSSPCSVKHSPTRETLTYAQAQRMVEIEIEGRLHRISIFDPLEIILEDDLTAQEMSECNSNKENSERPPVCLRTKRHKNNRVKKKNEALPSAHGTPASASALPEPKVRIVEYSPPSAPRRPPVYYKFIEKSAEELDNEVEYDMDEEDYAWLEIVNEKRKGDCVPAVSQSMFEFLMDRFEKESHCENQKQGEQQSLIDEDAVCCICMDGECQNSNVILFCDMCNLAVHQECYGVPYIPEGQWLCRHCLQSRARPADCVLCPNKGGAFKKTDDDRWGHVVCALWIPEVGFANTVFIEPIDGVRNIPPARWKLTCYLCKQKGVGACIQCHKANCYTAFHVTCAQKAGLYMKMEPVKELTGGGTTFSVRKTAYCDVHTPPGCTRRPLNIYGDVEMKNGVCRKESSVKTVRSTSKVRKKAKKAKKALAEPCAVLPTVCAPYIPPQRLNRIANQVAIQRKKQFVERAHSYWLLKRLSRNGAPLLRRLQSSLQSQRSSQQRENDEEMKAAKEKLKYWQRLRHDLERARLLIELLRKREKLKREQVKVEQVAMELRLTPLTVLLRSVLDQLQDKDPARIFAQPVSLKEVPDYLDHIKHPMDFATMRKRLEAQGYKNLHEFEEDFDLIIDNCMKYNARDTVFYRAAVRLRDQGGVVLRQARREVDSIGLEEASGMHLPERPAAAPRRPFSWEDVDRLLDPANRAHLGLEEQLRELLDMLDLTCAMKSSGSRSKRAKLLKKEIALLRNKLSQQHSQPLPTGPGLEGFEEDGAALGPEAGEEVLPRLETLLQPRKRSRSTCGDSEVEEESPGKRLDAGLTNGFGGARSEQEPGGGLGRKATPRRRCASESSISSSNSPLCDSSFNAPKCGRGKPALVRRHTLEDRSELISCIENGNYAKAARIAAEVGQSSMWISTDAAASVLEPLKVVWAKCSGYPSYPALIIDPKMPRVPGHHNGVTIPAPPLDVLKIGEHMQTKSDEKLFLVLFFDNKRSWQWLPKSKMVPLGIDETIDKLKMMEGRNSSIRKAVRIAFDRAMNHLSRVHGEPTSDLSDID
As to the kind of experiment: Inhibition of His6FLAG-tagged BRD1 expressed in Escherichia coli assessed as change in melting temperature at 100 uM by thermal shift assay. The method in brief:
as §1

The target of data set [10] is Bromodomain-containing protein 3 (Homo sapiens, UniProt Q15059). As to the kind of experiment: Inhibition of His6FLAG-tagged BRD3-BD12 expressed in Escherichia coli assessed as change in melting temperature at 100 uM by thermal shift assay. The method in brief: as §1
Data set [11] addresses CREB-binding protein (Homo sapiens) (UniProt Q92793). As to the kind of experiment: Inhibition of His6FLAG-tagged CREBBP expressed in Escherichia coli assessed as change in melting temperature at 100 uM by thermal shift assay. The method in brief: as §1

SMILES strings stand for the structures. Values after ≈ are worked out from the molar mass of the structure shown. Where only a bound is given, the exact number is not on record here.

Drawing on ChEMBL document CHEMBL2176978, “Fragment-based discovery of bromodomain inhibitors part 2: optimization of phenylisoxazole sulfonamides” (J Med Chem, 2012), this text covers ΔTm and solubility for two molecules.

T2 sequence (P25440 whole entry, looked up): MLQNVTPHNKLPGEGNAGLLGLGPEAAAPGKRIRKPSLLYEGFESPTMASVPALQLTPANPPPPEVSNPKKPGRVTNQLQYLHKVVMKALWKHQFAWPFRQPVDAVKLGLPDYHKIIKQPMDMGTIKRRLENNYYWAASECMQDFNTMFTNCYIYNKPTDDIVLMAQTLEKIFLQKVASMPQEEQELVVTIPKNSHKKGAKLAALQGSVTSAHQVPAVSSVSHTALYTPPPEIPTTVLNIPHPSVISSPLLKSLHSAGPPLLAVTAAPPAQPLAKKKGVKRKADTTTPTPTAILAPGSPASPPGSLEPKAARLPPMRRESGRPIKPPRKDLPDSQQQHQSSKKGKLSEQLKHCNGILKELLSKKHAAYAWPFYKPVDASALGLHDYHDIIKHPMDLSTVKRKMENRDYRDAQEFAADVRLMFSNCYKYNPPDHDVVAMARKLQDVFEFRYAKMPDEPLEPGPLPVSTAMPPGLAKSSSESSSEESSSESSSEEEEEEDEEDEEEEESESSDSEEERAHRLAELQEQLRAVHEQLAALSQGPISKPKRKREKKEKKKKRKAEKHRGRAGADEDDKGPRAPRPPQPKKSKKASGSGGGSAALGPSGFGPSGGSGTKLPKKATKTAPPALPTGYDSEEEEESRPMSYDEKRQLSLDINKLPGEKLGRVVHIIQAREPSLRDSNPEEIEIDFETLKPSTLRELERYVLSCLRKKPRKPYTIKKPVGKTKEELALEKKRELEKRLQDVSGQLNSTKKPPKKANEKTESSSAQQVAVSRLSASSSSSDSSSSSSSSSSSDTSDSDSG
Chain of Bromodomain adjacent to zinc finger domain protein 2B (Homo sapiens) (Q9UIF8 whole entry, the tested form may be a part): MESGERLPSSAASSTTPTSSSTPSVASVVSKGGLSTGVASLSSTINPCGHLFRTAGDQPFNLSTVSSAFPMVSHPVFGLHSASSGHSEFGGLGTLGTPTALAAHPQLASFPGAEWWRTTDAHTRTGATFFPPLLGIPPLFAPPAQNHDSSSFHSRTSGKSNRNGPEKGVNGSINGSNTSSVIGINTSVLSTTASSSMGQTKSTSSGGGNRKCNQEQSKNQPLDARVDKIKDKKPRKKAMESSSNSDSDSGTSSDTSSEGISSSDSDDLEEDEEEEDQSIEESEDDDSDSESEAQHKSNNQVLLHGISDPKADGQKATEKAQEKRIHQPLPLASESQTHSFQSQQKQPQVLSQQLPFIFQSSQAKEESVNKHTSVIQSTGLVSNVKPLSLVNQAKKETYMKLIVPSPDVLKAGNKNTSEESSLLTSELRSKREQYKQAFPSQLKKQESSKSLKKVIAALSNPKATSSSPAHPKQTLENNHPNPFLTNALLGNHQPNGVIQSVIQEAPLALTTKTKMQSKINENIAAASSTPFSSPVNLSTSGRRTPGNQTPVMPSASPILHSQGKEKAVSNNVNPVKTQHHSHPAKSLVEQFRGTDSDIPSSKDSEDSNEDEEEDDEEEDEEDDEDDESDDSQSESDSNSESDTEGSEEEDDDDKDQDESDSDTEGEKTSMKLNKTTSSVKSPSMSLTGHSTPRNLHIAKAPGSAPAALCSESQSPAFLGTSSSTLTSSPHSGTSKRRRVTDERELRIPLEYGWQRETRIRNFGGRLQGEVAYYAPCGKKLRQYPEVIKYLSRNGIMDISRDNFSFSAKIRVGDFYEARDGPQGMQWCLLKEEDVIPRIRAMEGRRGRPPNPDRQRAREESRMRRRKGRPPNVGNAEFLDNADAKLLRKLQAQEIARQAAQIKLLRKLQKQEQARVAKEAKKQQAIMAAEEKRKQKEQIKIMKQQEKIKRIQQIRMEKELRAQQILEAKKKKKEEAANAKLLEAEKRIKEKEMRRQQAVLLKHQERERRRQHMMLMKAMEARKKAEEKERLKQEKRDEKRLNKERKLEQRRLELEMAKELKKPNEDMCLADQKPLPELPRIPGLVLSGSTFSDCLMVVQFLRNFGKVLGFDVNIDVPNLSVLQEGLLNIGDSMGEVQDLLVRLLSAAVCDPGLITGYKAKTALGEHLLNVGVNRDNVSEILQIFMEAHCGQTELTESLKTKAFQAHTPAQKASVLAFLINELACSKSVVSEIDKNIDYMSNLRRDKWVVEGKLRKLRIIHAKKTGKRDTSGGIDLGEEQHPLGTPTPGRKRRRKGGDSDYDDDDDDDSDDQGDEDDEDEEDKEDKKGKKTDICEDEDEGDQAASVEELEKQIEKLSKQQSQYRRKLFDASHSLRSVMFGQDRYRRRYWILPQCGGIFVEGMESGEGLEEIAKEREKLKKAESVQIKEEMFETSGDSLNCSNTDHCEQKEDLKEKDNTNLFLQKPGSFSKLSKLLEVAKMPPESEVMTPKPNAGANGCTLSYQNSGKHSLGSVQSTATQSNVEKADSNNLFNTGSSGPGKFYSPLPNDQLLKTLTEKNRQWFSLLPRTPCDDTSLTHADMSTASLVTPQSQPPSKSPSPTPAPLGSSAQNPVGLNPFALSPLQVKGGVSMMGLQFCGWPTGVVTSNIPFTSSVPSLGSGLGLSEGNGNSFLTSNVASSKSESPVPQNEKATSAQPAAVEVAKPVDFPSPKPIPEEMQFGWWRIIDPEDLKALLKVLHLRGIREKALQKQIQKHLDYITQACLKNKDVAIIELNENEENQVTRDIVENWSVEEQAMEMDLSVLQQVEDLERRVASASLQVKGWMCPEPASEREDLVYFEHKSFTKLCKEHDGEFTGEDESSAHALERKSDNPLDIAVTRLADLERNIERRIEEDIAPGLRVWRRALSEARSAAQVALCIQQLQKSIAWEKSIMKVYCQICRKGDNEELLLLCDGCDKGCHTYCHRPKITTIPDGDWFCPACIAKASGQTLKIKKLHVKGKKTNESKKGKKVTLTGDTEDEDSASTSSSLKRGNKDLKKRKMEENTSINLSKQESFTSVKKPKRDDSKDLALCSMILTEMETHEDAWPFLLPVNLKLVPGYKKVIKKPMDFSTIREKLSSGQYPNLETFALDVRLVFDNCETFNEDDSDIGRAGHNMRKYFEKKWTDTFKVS
Chain of Bromodomain-containing protein 3 (Q15059 2-726 limits assumed): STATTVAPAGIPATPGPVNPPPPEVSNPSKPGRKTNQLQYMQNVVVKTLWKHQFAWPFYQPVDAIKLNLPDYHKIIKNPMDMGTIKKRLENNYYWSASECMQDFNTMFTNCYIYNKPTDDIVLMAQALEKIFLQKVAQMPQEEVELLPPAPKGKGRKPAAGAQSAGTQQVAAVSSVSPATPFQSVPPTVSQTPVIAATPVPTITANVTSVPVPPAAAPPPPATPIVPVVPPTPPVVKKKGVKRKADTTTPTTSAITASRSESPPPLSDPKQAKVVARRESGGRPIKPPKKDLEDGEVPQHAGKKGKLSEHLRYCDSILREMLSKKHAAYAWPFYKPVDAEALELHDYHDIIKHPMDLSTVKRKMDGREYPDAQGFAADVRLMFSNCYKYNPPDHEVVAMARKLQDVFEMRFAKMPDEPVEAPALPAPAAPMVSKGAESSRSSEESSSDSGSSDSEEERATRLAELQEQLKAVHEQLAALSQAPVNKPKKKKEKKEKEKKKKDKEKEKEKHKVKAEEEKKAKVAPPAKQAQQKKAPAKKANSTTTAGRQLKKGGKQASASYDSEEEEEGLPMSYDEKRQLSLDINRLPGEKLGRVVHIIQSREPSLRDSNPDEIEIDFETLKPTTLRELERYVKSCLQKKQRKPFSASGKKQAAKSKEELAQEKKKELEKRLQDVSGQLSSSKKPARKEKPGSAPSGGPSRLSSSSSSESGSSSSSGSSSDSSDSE

For `Cc1ccc(-c2c(C)noc2C)cc1S(=O)(=O)NC1CCCC1`, the ΔTm is less than 1 °C in [1]; 2 °C in [4]; 2 °C in [5]; less than 1 °C in [6]; less than 1 °C in data set [7]; 1 °C in data set [8]. The results for the thermal shift (ΔTm) in data set [9], in data set [10] and in data set [11] were less than 1 °C, 2 °C and less than 1 °C, respectively. Besides, the solubility in data set [2] and in [3] was less than 1 µg/mL each time.
As to `Cc1noc(C)c1-c1ccc(OCCCN2CCOCC2)c(S(=O)(=O)NC2CCCC2)c1`, the ΔTm was less than 1 °C in [1]; 2 °C in [4]; 2 °C in data set [5]; less than 1 °C in [6]; less than 1 °C in [7]; 1 °C in data set [8]. Moreover, the shift in melting temperature (ΔTm) is less than 1 °C in data set [9], 2 °C in [10] and 1.5 °C in data set [11]. For the same molecule, the figures for the solubility in [2] and in data set [3] were 210 µg/mL (≈ 453 µM) and 1120 µg/mL (≈ 2430 µM), respectively.

Broadly, the ΔTm is the change in melting temperature against a reference sample. Usually solubility stands for how much of the substance goes into solution per volume.
